One may read the IC50 as the point on the concentration scale where inhibition reaches its midpoint.

One assay has as its system HL-60. As to the kind of experiment: Cytotoxicity against human HL60 cells after 48 hrs by MTT assay. The class given is functional, cell-based. The note with it: HL-60, 48 h. The method in brief:
(§1)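 Log-phase tumour cells grown in RPMI-1640 with 10% FBS, penicillin/streptomycin and 1% L-glutamine at 37 °C, 5% CO2. Cells treated with vehicle or a range of concentrations for 48 h. Growth measured by MTT reduction, absorbance at 570 nm. IC50 is the concentration giving 50% proliferation inhibition, from 3 independent experiments.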
(Tetrazolium assays rely on reduction of a dye to a coloured formazan, in cell work by metabolically active cells.)

Another assay has as its system COLO 205. As to the kind of experiment: Cytotoxicity against human COLO205 cells after 48 hrs by MTT assay. The class given is functional, cell-based. The following applies: COLO 205, 48 h. Put shortly:
as §1

The subject of a further assay is MCF7. The assay can be described thus: Cytotoxicity against human MCF7 cells after 48 hrs by MTT assay. It counts as functional, cell-based. The following applies: MCF7, 48 h. The method in brief: as §1
A further assay has as its system SK-OV-3. The assay can be described thus: Cytotoxicity against human SKOV3 cells after 48 hrs by MTT assay. It counts as functional, cell-based. The note with it: SK-OV-3, 48 h. The method in brief: as §1
The next assay deals with Detroit 551. As to the kind of experiment: Cytotoxicity against human Detroit 551 cells after 48 hrs by MTT assay. It counts as cell-based. The following applies: Detroit 551, 48 h. Put shortly: (§2)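 Detroit 551 normal skin cells and Hep 3B hepatoma cells grown in DMEM with 10% FBS, penicillin/streptomycin and 1% L-glutamine at 37 °C, 5% CO2. Log-phase cells treated with vehicle or a range of concentrations for 48 h. MTT reduction read at 570 nm. IC50 (50% proliferation inhibition) taken from 3 independent experiments.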

The next assay concerns A498. As to the kind of experiment: Cytotoxicity against human A498 cells after 48 hrs by MTT assay. The following applies: A498, 48 h. It counts as functional, cell-based. Put shortly:
as §1

Assay [1] is described as follows: Cytotoxicity against human 2774 cells after 48 hrs by MTT assay. It counts as functional, cell-based.
Assay [2] is described as follows: Cytotoxicity against human Hep3B cells after 48 hrs by MTT assay. It counts as functional, cell-based, Hep 3B2. The method in brief:
as §2

The nature of assay [3]: Cytotoxicity against human H460 cells after 48 hrs by MTT assay. The note with it: NCI-H460, 48 h. The class given is functional, cell-based. The method in brief:
as §1

As for `O=c1cc(-c2cccc(F)c2)c2cc3c(cc2[nH]1)OCO3`, the IC50 in the assay on HL-60 is greater than 20 µM; in the assay with COLO 205 it was greater than 50 µM; in the assay with MCF7, greater than 30 µM; with SK-OV-3 it was greater than 30 µM; with Detroit 551 it was greater than 20 µM; in the assay with A498, greater than 50 µM. The values for the IC50 in assay [1], in assay [2] and in assay [3] were 24.5 µM, greater than 20 µM and greater than 20 µM, respectively.

Regarding `O=c1cc(-c2ccccc2)c2cc3c(cc2[nH]1)OCO3`, the IC50 is greater than 50 µM in the assay on HL-60; greater than 50 µM in the assay with COLO 205; 18.5 µM in the assay with MCF7; greater than 30 µM in the assay on SK-OV-3; greater than 50 µM in the assay with Detroit 551; 42.7 µM with A498. Also, the IC50 is greater than 30 µM in assay [1], greater than 50 µM in [2] and greater than 50 µM in assay [3].

Consider `COc1ccc(-c2cc(=O)[nH]c3cc4c(cc23)OCO4)cc1OC`, for which the IC50 was found to be 4.1 µM in the assay on HL-60; 16.8 µM with COLO 205; 14.3 µM in the assay on MCF7; 6.4 µM in the assay on SK-OV-3; 23.6 µM in the assay with Detroit 551; 25.6 µM with A498. In addition, the IC50 in assay [1] worked out at 6.6 µM; in assay [2] it was 14.6 µM; in assay [3], 14.4 µM.

As for `COc1ccc(OC)c(-c2cc(=O)[nH]c3cc4c(cc23)OCO4)c1`, the IC50 is 3.5 µM in the assay on HL-60; 6.1 µM in the assay on COLO 205; 3.7 µM in the assay with MCF7; 20 µM with SK-OV-3; greater than 100 µM in the assay with Detroit 551; 28.9 µM with A498. Besides, the results for the IC50 in [1], in assay [2] and in assay [3] were 6.5 µM, 10 µM and 10 µM, respectively.

Take `COc1ccc(-c2cc(=O)[nH]c3cc4c(cc23)OCO4)cc1`: the IC50 is greater than 20 µM in the assay on HL-60; greater than 50 µM with COLO 205; greater than 30 µM in the assay on MCF7; 26.8 µM with SK-OV-3; greater than 20 µM in the assay on Detroit 551; greater than 25 µM in the assay on A498. Moreover, the IC50 was greater than 30 µM in assay [1], greater than 20 µM in [2] and greater than 20 µM in [3].

Take `O=c1cc(-c2ccccc2F)c2cc3c(cc2[nH]1)OCO3`: the IC50 is greater than 100 µM in the assay with HL-60; greater than 50 µM with COLO 205; greater than 30 µM with MCF7; greater than 30 µM in the assay with SK-OV-3; greater than 100 µM in the assay on Detroit 551; greater than 50 µM in the assay on A498. For the same compound, the 50% inhibitory concentration (IC50) in assay [1] is 26.4 µM; in assay [2] it was greater than 100 µM; in assay [3], greater than 100 µM.

As for `COc1cccc(OC)c1-c1cc(=O)[nH]c2cc3c(cc12)OCO3`, the IC50 with HL-60 is greater than 100 µM; in the assay on COLO 205, greater than 50 µM; in the assay on MCF7, 29.8 µM; with SK-OV-3, greater than 30 µM; in the assay on Detroit 551, greater than 100 µM; with A498, greater than 50 µM. Besides, the figures for the IC50 in assay [1], in [2] and in [3] were greater than 30 µM, greater than 100 µM and greater than 100 µM, respectively.

Take `COc1cccc(-c2cc(=O)[nH]c3cc4c(cc23)OCO4)c1`: the IC50 was greater than 10 µM with HL-60; 39.6 µM in the assay on COLO 205; 14.9 µM with MCF7; 24.6 µM with SK-OV-3; greater than 10 µM in the assay with Detroit 551; greater than 50 µM in the assay on A498. Moreover, the IC50 in assay [1] is 15.6 µM; in [2], greater than 10 µM; in assay [3], greater than 10 µM.

Take `COc1ccccc1-c1cc(=O)[nH]c2cc3c(cc12)OCO3`: the IC50 in the assay with HL-60 was 10 µM; in the assay on COLO 205, 18.1 µM; with MCF7, 27.1 µM; in the assay on SK-OV-3 it was 26.6 µM; with Detroit 551 it was greater than 25 µM; in the assay with A498 it was 9.8 µM. Besides, the IC50 in [1] was 18.8 µM; in assay [2], 23.3 µM; in assay [3], greater than 25 µM.

Take `O=c1[nH]cc(F)c(=O)[nH]1` [FLUOROURACIL]: the values for the IC50 (in the assay on HL-60; in assay [3]) were 22.3 µM and 26.7 µM, respectively.

For `COc1cc(OC)cc(-c2cc(=O)[nH]c3cc4c(cc23)OCO4)c1`, the IC50 is 2.9 µM with HL-60; greater than 50 µM in the assay with COLO 205; greater than 30 µM in the assay with MCF7; greater than 30 µM in the assay on SK-OV-3; greater than 10 µM in the assay on Detroit 551; 11.7 µM with A498. For the same compound, the IC50 in assay [1] was 8.3 µM; in [2] it was greater than 10 µM; in assay [3], greater than 10 µM.

In the case of `COc1cc([C@@H]2c3cc4c(cc3[C@@H](O[C@@H]3O[C@@H]5CO[C@@H](C)O[C@H]5[C@H](O)[C@H]3O)[C@H]3COC(=O)[C@H]23)OCO4)cc(OC)c1O` [ETOPOSIDE], the IC50 with HL-60 was 5.48 µM; in assay [3] it was 1 µM.

Regarding `O=c1cc(-c2ccc(F)cc2)c2cc3c(cc2[nH]1)OCO3`, the IC50 is greater than 60 µM in the assay on HL-60; greater than 50 µM with COLO 205; greater than 30 µM in the assay with MCF7; greater than 30 µM in the assay with SK-OV-3; greater than 20 µM in the assay on Detroit 551; greater than 50 µM in the assay on A498. Further, the IC50 is 17.6 µM in [1], greater than 20 µM in assay [2] and greater than 20 µM in assay [3].

In the case of `COc1cc(OC)c(-c2cc(=O)[nH]c3cc4c(cc23)OCO4)c(OC)c1`, the IC50 in the assay with HL-60 is 75 µM; with COLO 205 it was 37.4 µM; with MCF7 it was 21 µM; with SK-OV-3, greater than 30 µM; with Detroit 551, greater than 100 µM; in the assay with A498, greater than 50 µM. Moreover, the results for the IC50 in assay [1], in assay [2] and in [3] were greater than 30 µM, greater than 100 µM and 67.6 µM, respectively.

With `COc1cc(-c2cc(=O)[nH]c3cc4c(cc23)OCO4)cc(OC)c1OC`, the IC50 in the assay with HL-60 was 2.3 µM; with COLO 205, greater than 50 µM; in the assay on MCF7 it was 4.5 µM; with SK-OV-3 it was 0.93 µM; in the assay with Detroit 551, greater than 25 µM; with A498, greater than 50 µM. Moreover, the values for the 50% inhibitory concentration (IC50) in assay [1], in assay [2] and in assay [3] were 2.1 µM, 5 µM and 7.6 µM, respectively.
